From ChEMBL document CHEMBL2424590, “4-[18F]Fluoro-m-hydroxyphenethylguanidine: a radiopharmaceutical for quantifying regional cardiac sympathetic nerve density with positron emission tomography” (J Med Chem, 2013)

Legend:
Rattus norvegicus [1] = assay: Biodistribution in Sprague-Dawley rat uterus at 20 to 120 uCi, iv after 60 mins by gamma counting analysis; assay type: ADME, organism-based; conditions: in vivo, 1 h
Summary of the method: (§1)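 Male and female rats (2 per sex per time point, 280–330 g) under light isoflurane given tail-vein bolus of 20–120 μCi tracer in 0.05–0.10 mL isotonic 60 mM sodium phosphate, pH 5.4. Tissues sampled at 5, 30, 60 or 120 min, weighed and gamma-counted. Decay-corrected dpm per gram normalised to injected dpm and body weight, given as %ID·kg/g.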

Pancreas [2] = assay: Biodistribution in Sprague-Dawley rat pancreas at 20 to 120 uCi, iv after 60 mins by gamma counting analysis; assay type: ADME, organism-based; conditions: in vivo, 1 h
Summary of the method: (§2)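 Sprague-Dawley rats (280–330 g), 2 male and 2 female per time point (5, 30, 60, 120 min), under light isoflurane, received a tail-vein bolus of 20–120 μCi tracer in 0.05–0.10 mL isotonic 60 mM sodium phosphate, pH 5.4. Tissues were weighed and gamma-counted. Decay-corrected dpm/g was normalized to injected dpm per kg body weight (%ID·kg/g).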

Pancreas [3] = assay: Biodistribution in Sprague-Dawley rat pancreas at 20 to 120 uCi, iv after 30 mins by gamma counting analysis; assay type: ADME, organism-based; conditions: in vivo, 0.5 h; summary of the method: as §2
[4] = Half life in Sprague-Dawley rat heart sympathetic neurons at 2 uCi/mL administered as infusion by gamma counting analysis; assay type: ADME, tissue-based; conditions: sympathetic neuron
Summary of the method: (§3)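 Isolated working rat hearts perfused with 54 μM corticosterone in all perfusates to block uptake-2. Tracer infused at <10 nM total mass for 10 min to measure neuronal uptake rate (mL/min/g wet), then switched to normal perfusate to follow clearance over 2 h.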

Ovary = assay: Biodistribution in Sprague-Dawley rat ovary at 20 to 120 uCi, iv after 60 mins by gamma counting analysis; assay type: ADME, organism-based, Female gonad; conditions: in vivo, 1 h
Summary of the method: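 Sprague-Dawley rats (280–330 g) under light isoflurane received a tail-vein bolus of 20–120 μCi tracer in 0.05–0.10 mL isotonic 60 mM sodium phosphate, pH 5.4. Sampling was at 5, 30, 60 or 120 min. […] were weighed and gamma-counted. Decay-corrected dpm/g was normalized to injected dpm per kg body weight (%ID·kg/g).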

Blood = assay: Biodistribution in Sprague-Dawley rat blood at 20 to 120 uCi, iv after 5 mins by gamma counting analysis; assay type: ADME, organism-based; conditions: in vivo; summary of the method: as §2
Rattus norvegicus [5] = assay: Biodistribution in Sprague-Dawley rat uterus at 20 to 120 uCi, iv after 5 mins by gamma counting analysis; assay type: ADME, organism-based; conditions: in vivo; summary of the method: as §1
[6] = Drug uptake in rhesus macaque monkey liver at 5 to 6 mCi, iv after 90 mins by PET analysis; assay type: ADME, organism-based, Macaca mulatta; conditions: in vivo, 1.5 h
Brain = assay: Biodistribution in Sprague-Dawley rat brain at 20 to 120 uCi, iv after 5 mins by gamma counting analysis; assay type: ADME, organism-based; conditions: in vivo; summary of the method: as §2
Pancreas [7] = assay: Biodistribution in Sprague-Dawley rat pancreas at 20 to 120 uCi, iv after 5 mins by gamma counting analysis; assay type: ADME, organism-based; conditions: in vivo; summary of the method: as §2
Rattus norvegicus [8] = assay: Biodistribution in Sprague-Dawley rat stomach at 20 to 120 uCi, iv after 60 mins by gamma counting analysis; assay type: ADME, organism-based; conditions: in vivo, 1 h; summary of the method: as §1
[9] = Drug uptake in rhesus macaque monkey adrenal glands 5 to 6 mCi, iv after 90 mins by PET analysis; assay type: ADME, organism-based, Macaca mulatta, Adrenal gland; conditions: in vivo, 1.5 h
Liver = assay: Biodistribution in Sprague-Dawley rat liver at 20 to 120 uCi, iv after 60 mins by gamma counting analysis; assay type: ADME, organism-based; conditions: in vivo, 1 h; summary of the method: as §2
Plasma = assay: Metabolic stability in rhesus macaque monkey plasma assessed as retention time of [18F]-2-fluoro-5-(2-guanidinoethyl)phenyl hydrogen sulfate at 5 to 6 mCi, iv by RP-HPLC analysis; assay type: ADME, organism-based, Macaca mulatta; conditions: in vivo
Summary of the method: (§4)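 Six venous samples (1.5–2.0 mL; typically 1, 2, 4, 10, 30, 60 min) drawn during the monkey PET scan into heparin and centrifuged 1 min at 12000 × g. Plasma deproteinised with HClO₄ (final 0.4 N), spun, neutralised with KOH to pH 7.0–7.5 and filtered twice (0.22 μm). Analysed by reverse-phase HPLC (10% EtOH in 60 mM NaH₂PO₄, pH 5.4, 1.0 mL/min) with NaI(Tl) radiodetection. Decay-corrected intact fraction per sample; T1/2 is the time at which 50% of plasma activity is metabolite.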

Muscle tissue = assay: Biodistribution in Sprague-Dawley rat muscle at 20 to 120 uCi, iv after 60 mins by gamma counting analysis; assay type: ADME, organism-based; conditions: in vivo, 1 h; summary of the method: as §2
[10] = Half life in rhesus macaque monkey plasma at 5 to 6 mCi, iv by RP-HPLC analysis; assay type: ADME, organism-based, Macaca mulatta; summary of the method: as §4
Lung [11] = assay: Biodistribution in Sprague-Dawley rat lung at 20 to 120 uCi, iv after 5 mins by gamma counting analysis; assay type: ADME, organism-based; conditions: in vivo; summary of the method: as §2
Rattus norvegicus [12] = assay: Biodistribution in Sprague-Dawley rat eyeballs at 20 to 120 uCi, iv after 30 mins by gamma counting analysis; assay type: ADME, organism-based, Eyeball of camera-type eye; conditions: in vivo, 0.5 h; summary of the method: as §2
Rattus norvegicus [13] = assay: Biodistribution in Sprague-Dawley rat stomach at 20 to 120 uCi, iv after 120 mins by gamma counting analysis; assay type: ADME, organism-based; conditions: in vivo, 2 h; summary of the method: as §1
Nucleic Acid = assay: Ratio of drug level in heart to blood in rhesus macaque monkey at 5 to 6 mCi, iv after 90 mins by PET analysis; assay type: ADME, organism-based, Macaca mulatta; conditions: other tissue, 1.5 h
[14] = Drug uptake in rhesus macaque monkey cortex 5 to 6 mCi, iv after 90 mins by PET analysis; assay type: ADME, organism-based, Macaca mulatta; conditions: in vivo, 1.5 h
Heart [15] = assay: Biodistribution in Sprague-Dawley rat heart at 20 to 120 uCi, iv after 30 mins by gamma counting analysis; assay type: ADME, organism-based; conditions: in vivo, 0.5 h; summary of the method: as §2
Heart [16] = assay: Biodistribution in Sprague-Dawley rat heart at 20 to 120 uCi, iv after 5 mins by gamma counting analysis; assay type: ADME, organism-based; conditions: in vivo; summary of the method: as §2
Rattus norvegicus [17] = assay: Biodistribution in Sprague-Dawley rat eyeballs at 20 to 120 uCi, iv after 60 mins by gamma counting analysis; assay type: ADME, organism-based, Eyeball of camera-type eye; conditions: in vivo, 1 h; summary of the method: as §2
Adrenal = assay: Biodistribution in Sprague-Dawley rat adrenal at 20 to 120 uCi, iv after 30 mins by gamma counting analysis; assay type: ADME, organism-based, Adrenal tissue; conditions: in vivo, 0.5 h; summary of the method: as §2
Lung [18] = assay: Biodistribution in Sprague-Dawley rat lung at 20 to 120 uCi, iv after 30 mins by gamma counting analysis; assay type: ADME, organism-based; conditions: in vivo, 0.5 h; summary of the method: as §2
Rattus norvegicus [19] = assay: Biodistribution in Sprague-Dawley rat uterus at 20 to 120 uCi, iv after 120 mins by gamma counting analysis; assay type: ADME, organism-based; conditions: in vivo, 2 h; summary of the method: as §1
Bone = assay: Biodistribution in Sprague-Dawley rat bone at 20 to 120 uCi, iv after 5 mins by gamma counting analysis; assay type: ADME, organism-based, Bone element; conditions: in vivo; summary of the method: as §2
[20] = Drug excretion in rat urinary bladder at 0.5 mCi by PET analysis; conditions: in vivo
[21] = Half life in rat urinary bladder at 0.5 mCi by PET analysis; conditions: in vivo
[22] = Drug uptake in Sprague-Dawley rat heart sympathetic neurons measured per gram wet mass of heart at 2 uCi/mL administered as infusion for 10 mins measured after 120 mins by gamma counting analysis; assay type: ADME, tissue-based; conditions: sympathetic neuron, 2 h; summary of the method: as §3
Spleen = assay: Biodistribution in Sprague-Dawley rat spleen at 20 to 120 uCi, iv after 60 mins by gamma counting analysis; assay type: ADME, organism-based; conditions: in vivo, 1 h; summary of the method: as §1

For `N=C(N)NCCc1ccc([18F])c(O)c1`, the Drug uptake (Rattus norvegicus [1]) was 0.112 %IDKg/g, the Drug uptake (Pancreas [2]) was 0.172 %IDKg/g and the Drug uptake (Pancreas [3]) was 0.145 %IDKg/g. The t1/2 [4] was greater than 1440 min, the Drug uptake (Ovary) was 0.142 %IDKg/g and the Drug uptake (Blood) was 0.062 %ID·kg/g. For the same molecule, the Drug uptake (Rattus norvegicus [5]) was 0.268 %IDKg/g, the Drug uptake [6] was “Not Active” and the Drug uptake (Brain) was 0.004 %IDKg/g. For the same molecule, the Drug uptake (Pancreas [7]) was 0.137 %IDKg/g, the Drug uptake (Rattus norvegicus [8]) was 0.115 %IDKg/g and the Drug uptake [9] was “Active”. The Drug uptake (Liver) was 0.35 %IDKg/g, the Retention_time (Plasma) was 8.2 min and the Drug uptake (Muscle tissue) was 0.016 % ID/g. The half-life [10] was 2.5 min, the Drug uptake (Lung [11]) was 0.267 %IDKg/g and the Drug uptake (Rattus norvegicus [12]) was 0.04 %IDKg/g. The Drug uptake (Rattus norvegicus [13]) was 0.089 %IDKg/g, the Ratio (Nucleic Acid) was 3 and the Drug uptake [14] was “Active”. For the same molecule, the Drug uptake (Heart [15]) was 0.602 %IDKg/g, the Drug uptake (Heart [16]) was 0.746 %IDKg/g and the Drug uptake (Rattus norvegicus [17]) was 0.041 %IDKg/g. For the same molecule, the Drug uptake (Adrenal) was 0.181 %IDKg/g, the Drug uptake (Lung [18]) was 0.136 %IDKg/g and the Drug uptake (Rattus norvegicus [19]) was 0.081 %IDKg/g. The Drug uptake (Bone) was 0.06 %ID·kg/g, the Drug excretion [20] was 19.9 %ID and the t1/2 [21] was 12 min. For the same molecule, the Kup [22] was 0.77 mL/min and the Drug uptake (Spleen) was 0.253 %IDKg/g.
